CHO parental Ca – signal in parental CHO cells, OX1R antagonist counter-screen | parental CHO-K1, ATP-induced calcium, Fluo-8 fluorescence | inhibition, % at 5.6 µM | 330,000 compounds, 0.63% hits | AID 463079;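 active = inhibition above that plate's mean sample inhibition plus 3 SD, cut at about 26% in these data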;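 note: 0% = ATP-challenged DMSO wells and 100% = DMSO wells without ATP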
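Test system: untransfected parental CHO cell line. Compound: one dose, 5.6 µM nominal. Detection: intracellular calcium via Fluo-8 no-wash fluorescent dye. Measure: % inhibition. Benchmarks: ATP-challenged DMSO wells low, unchallenged DMSO wells high.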
OX1R antag-1 – OX1R (human) antagonism; O43613; OX1R-expressing cells, FRET antagonist read-out; inhibition, % at 6.6 µM; 330,000 compounds, 1.8% hits; in the data active = inhibition mostly above about 38%, no sharp cut-off; inactive = mostly below about 40%;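 note: 0% = agonist challenge alone and 100% = reference antagonist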
OXTR potentiate – potentiators of human oxytocin receptor; P30559; CHO-OTR cells, Fluo-8 calcium fluorescence, potentiator mode; 0% = oxytocin EC15, 100% = EC100; activation, % at 3 µM; 320,000 compounds, 0.061% hits; AID 2445;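 active = activation above that plate's cutoff, the mean activation of tested compounds plus 3 SD, cut at about 6.6% in these data, passing the limit was not always enough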;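 note: 100% uses oxytocin at 75 nM as the full agonist control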
Target sequence (P30559 whole entry, looked up): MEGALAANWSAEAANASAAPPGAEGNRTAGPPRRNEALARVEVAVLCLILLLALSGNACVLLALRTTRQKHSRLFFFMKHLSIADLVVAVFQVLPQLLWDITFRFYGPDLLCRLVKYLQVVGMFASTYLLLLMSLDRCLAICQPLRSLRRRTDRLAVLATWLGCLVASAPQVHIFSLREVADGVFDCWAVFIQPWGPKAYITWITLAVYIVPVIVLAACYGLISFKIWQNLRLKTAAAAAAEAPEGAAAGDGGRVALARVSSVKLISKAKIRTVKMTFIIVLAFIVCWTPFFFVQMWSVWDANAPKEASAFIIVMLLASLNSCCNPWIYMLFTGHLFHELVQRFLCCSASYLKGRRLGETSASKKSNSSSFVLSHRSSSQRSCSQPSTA
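test system = CHO-OTR cells, human receptor | compound = single-point 3.0 µM | schedule = 6 min compound pre-incubation at room temperature, 100 s kinetic read | signal = Fluo-8 no-wash calcium dye fluorescence, excitation 470-495 nm, emission 515-575 nm | repeats = single well per compound, singlicate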
V1R ag counter – V1a receptor agonism, counter-screen for OXTR agonists; 320,000 compounds, 0.25% hits; CHO-V1R cells, Fluo-8 calcium fluorescence, agonist mode; 0% DMSO, 100% 3 nM vasopressin; activation, % at 3 µM; AID 2797; P37288;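 active = activation above the mean activation of all tested compounds plus 3 SD, per screening run, cut at about 20% in these data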;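 note: signal is peak over basal fluorescence ratio across a 100 second FLIPR read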
Target sequence (P37288 whole entry, looked up): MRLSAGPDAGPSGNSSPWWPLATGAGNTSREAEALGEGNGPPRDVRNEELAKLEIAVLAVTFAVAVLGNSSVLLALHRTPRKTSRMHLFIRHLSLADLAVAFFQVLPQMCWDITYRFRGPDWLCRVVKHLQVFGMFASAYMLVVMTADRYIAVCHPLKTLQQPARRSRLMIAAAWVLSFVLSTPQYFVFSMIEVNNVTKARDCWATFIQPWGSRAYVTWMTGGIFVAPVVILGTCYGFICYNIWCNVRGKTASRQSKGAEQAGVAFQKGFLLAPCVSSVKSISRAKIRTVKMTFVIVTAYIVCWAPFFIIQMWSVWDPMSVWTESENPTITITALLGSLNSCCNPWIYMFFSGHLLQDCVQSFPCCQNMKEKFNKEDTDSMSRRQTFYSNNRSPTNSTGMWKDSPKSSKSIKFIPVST
OX1R antag-2 – human HCRTR1 antagonism. 330,000 compounds, 0.43% hits. AID 434989. CHO/OX1R cells, Fluo-8 calcium fluorescence, orexin A. inhibition, % at 5 µM;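 active = inhibition above its plate's threshold, mean inhibition of all tested compounds on the plate plus 3 SD, cut at about 37% in these data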;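 note: 0% = orexin A challenge wells and 100% = SB-334867-A antagonist wells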
OXTR ag – human OXTR agonism. 320,000 compounds, 0.32% hits. CHO-OTR cells, Fluo-8 calcium fluorescence; normalized: DMSO 0%, oxytocin 100%. P30559. activation, % at 3 µM. AID 2435;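 active = activation above the mean of all tested compounds plus 3 SD, cutoff set per screening run, cut at about 20% in these data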;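 note: peak over basal fluorescence ratio from a 100 s FLIPR kinetic read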
OX1R Fluo8 conf – confirmation of human orexin 1 receptor antagonists; inhibition, % at 5 µM; 1,100 compounds, 38% hits; shares compounds with OX1R antag-2; CHO/OX1R cells, orexin A calcium Fluo-8 fluorescence; in the data active = inhibition above about 29%;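 note: 0% = agonist challenge alone and 100% = reference antagonist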
CHO Ca triplic – counter-screen for OX1R antagonists: effect in parental CHO cells; inhibition, % at 5.6 µM; shares compounds with OX1R antag-2; parental CHO-K1, ATP-induced calcium, Fluo-8 fluorescence; 1,100 compounds, 9.3% hits;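 active = inhibition above a per-plate limit, the mean inhibition of that plate's test compounds plus 3 SD, cut at about 25% in these data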;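 note: 0% = ATP challenge with DMSO and 100% = DMSO without ATP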
OX1R HTRF conf – confirmation of human orexin 1 receptor antagonists, HTRF format. OX1R-expressing cells, HTRF antagonist assay. 1,800 compounds, 49% hits. inhibition, % at 6.6 µM. shares compounds with OX1R antag-1; in the data active = inhibition above about 55%;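 note: CHO cells expressing OX1R stimulated with orexin A at about EC80; 0% = agonist challenge alone and 100% = reference antagonist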
CHO-K1 HTRF cnt – counter-screen for OX1R antagonists: effect in parental CHO-K1 cells; shares compounds with OX1R antag-1; HTRF counterscreen; inhibition, % at 6.6 µM; AID 493232; 1,800 compounds, 48% hits; in the data active = inhibition above about 17%;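 note: 0% = agonist challenge with vehicle and 100% = vehicle alone without agonist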
Active calls of the source: *; x = no result given. Shown are actives, neighbours in structure and some others; about 2.7% of the full set was active somewhere.

SMILES | CHO parental Ca | OX1R antag-1 | OXTR potentiate | V1R ag counter | OX1R antag-2 | OXTR ag | OX1R Fluo8 conf | CHO Ca triplic | OX1R HTRF conf | CHO-K1 HTRF cnt
O=[N+]([O-])c1cccnc1Sc1ccc(F)cc1 | 3.6 | 8.5 | 1.5 | -1.1 | -6.8 | -2.8 | x | x | x | x
COc1cccc(-c2cc3nc(-c4ccccc4)cc(N4CCC5(CC4)OCCO5)n3n2)c1 | -12.8 | 43.2* | -9.4 | 1.3 | 45.9* | -0.6 | 17.7 | -2.3 | 52.7 | 10.2
COc1cccc(C(=O)Nc2ccc(-c3nnc(-c4ccco4)o3)cc2)c1 | -23.9 | 77.2* | -6.0 | -1.2 | 33.2 | -2.5 | 33.9* | -6.2 | 71.3* | 19.6*
O=C1/C(=N\S(=O)(=O)c2cccs2)C([n+]2ccc(CCCc3ccccc3)cc2)=C([O-])c2ccccc21 | -54.9 | 25.7 | -1.9 | -0.7 | -20.7 | -0.5 | x | x | x | x
Fc1cccc2sc(Nc3nc4cc5c(cc4s3)OCO5)nc12 | -12.3 | 75.5* | -9.3 | 1.3 | 41.4* | 5.8 | 22.5 | 0.1 | 59.3* | 6.4
CNC(=O)NC(=O)C(C)OC(=O)c1c2c(nc3ccccc13)/C(=C/c1cccs1)CC2 (configuration not stated) | -21.1 | 66.4* | -10.1 | -1.0 | 52.4* | 0.8 | 91.6* | 0.0 | 93.1* | 8.8
CCn1c2ccccc2c2cc(NC(=O)CSc3nnc(-c4cccc(OC)c4)n3N)ccc21 | -18.1 | 92.8* | -15.0 | -0.3 | 47.0* | -2.5 | 47.2* | -15.0 | 90.8* | 12.1
Cc1ccccc1NC(=O)c1ccc2nc(N3CCOCC3)sc2c1 | -6.2 | 4.7 | -5.0 | 1.6 | -10.0 | 1.7 | x | x | x | x
CCc1c(O)nc(SCC(=O)N2CCc3cc(OC)c(OC)cc3[C@@H]2C)[nH]c1=O | -9.7 | 9.7 | -6.1 | -0.2 | -17.6 | 0.6 | x | x | x | x
Cc1cccc(-c2cc3nc(-c4ccccc4)cc(N4CCC5(CC4)OCCO5)n3n2)c1 | -24.5 | 63.7* | 2.5 | 1.0 | 47.3* | 0.3 | 25.0 | -7.5 | 69.5* | 5.4
CC(NC(=O)c1cccc(S(=O)(=O)N2CCCCCC2)c1)c1ccccc1 (configuration not stated) | -20.9 | 10.8 | -2.7 | -0.9 | -22.9 | -2.3 | x | x | x | x
O=C1c2ccccc2C(=O)N1CCCc1nc2ccccc2c(=O)n1CCCn1ccnc1 | -12.9 | 21.2 | -3.5 | 1.3 | -25.6 | 0.7 | x | x | x | x
O=C(Nc1ccc2nc(-c3cccs3)c(-c3cccs3)nc2c1)N1CCOCC1 | -1.8 | 73.0* | -9.5 | 0.8 | 21.1 | 1.7 | 25.1 | -0.1 | 43.7 | 14.2
Cc1ccsc1C(=O)OCC(=O)N(Cc1ccccc1)C(C)C | -27.0 | 76.2* | -7.9 | 0.4 | 39.9* | -1.0 | 25.1 | -7.5 | 67.5* | -1.5
O=C(COc1ccc2c3c(c(=O)oc2c1)CCCC3)NCCCn1ccnc1 | -3.6 | 9.3 | 2.1 | 1.2 | -16.0 | 0.7 | x | x | x | x
CCC(C)n1c(=N)c(C#N)cc2c(=O)n3cc(C)ccc3nc21 (configuration not stated) | 5.9 | 9.4 | 1.7 | 0.6 | -9.9 | 0.3 | x | x | x | x
CC(=O)Nc1ccc(NC(=O)C(C)OC(=O)COc2ccc(Nc3ccccc3)cc2)cc1 (configuration not stated) | -9.7 | 30.7* | -4.2 | 4.1 | 41.4* | 5.7 | 32.9* | -1.1 | 24.1 | 4.6
COc1ccccc1C(=O)Nc1nc2cc3c(cc2s1)OCCO3 | 7.2 | 106.1* | -7.3 | 0.6 | 39.2 | -1.1 | 51.4* | -5.6 | 94.7* | 4.2
COc1ccc(CCN(C)C(=O)c2cc(S(=O)(=O)NCc3ccccc3)ccc2C)cc1OC | -24.4 | 31.4 | -6.7 | 3.5 | -29.8 | 0.9 | x | x | x | x
COc1ccc(C(=O)O)cc1NC(=S)NC(=O)/C=C/c1ccc(C(C)C)cc1 | 1.7 | 12.9 | -10.5 | -0.9 | 11.4 | -2.0 | x | x | x | x
Cc1cc(NC(=O)C2C3C(=O)N(c4cccnc4)C(C(=O)NC(C)(C)C)C34C=CC2(C)O4)no1 (configuration not stated) | -1.9 | 7.9 | -3.4 | 0.3 | -18.8 | 0.9 | x | x | x | x
CCOC(=O)c1ccc(N=C2SC(C(=O)Nc3ccc(C(=O)O)cc3)CC(=O)N2Cc2cccs2)cc1 (configuration not stated) | 25.3 | 26.9 | -0.7 | -0.9 | 34.7 | -1.0 | 18.0 | 6.6 | x | x
O=C(COc1ccccc1F)Nc1cc(S(=O)(=O)Nc2cccc(Cl)c2)ccc1O | -21.6 | 40.1* | -2.5 | -0.6 | 75.0* | 1.8 | 42.3* | -12.8 | 61.3* | 8.6
COc1cc2cc(C(=O)N/N=C/c3ccccc3Cl)[nH]c2cc1OC | -29.4 | 75.9* | -3.8 | -0.5 | 29.9 | -2.3 | 17.5 | -9.7 | 89.3* | 13.5
COc1cc(/C=N/NC(=O)c2cc(-c3cccc(Br)c3)nc3ccccc23)cc(OC)c1O | -13.9 | 66.6* | -9.2 | -0.9 | 37.0 | -3.1 | 28.8* | -9.9 | 78.4* | 3.5
SMILES | CHO parental Ca | OX1R antag-1 | OXTR potentiate | V1R ag counter | OX1R antag-2 | OXTR ag | OX1R Fluo8 conf | CHO Ca triplic | OX1R HTRF conf | CHO-K1 HTRF cnt
CC(C)(C)[C@@H]1COC(=O)[C@H](Cc2ccc(F)cc2)C/C=C\C[C@@H](CC(=O)N(CCO)Cc2ccccc2)C(=O)N1 | -15.2 | 66.9* | -0.7 | 0.8 | 56.8 | 0.6 | 21.7 | -17.7 | 72.4* | -2.6
CC(C)N(Cc1ccccc1)C(=O)CN1C(=O)NC(Cc2ccccc2)(c2ccccc2)C1=O (configuration not stated) | -16.9 | 80.5* | -5.4 | 0.4 | 27.7 | -0.5 | 42.0* | -13.8 | 86.7* | -14.7
COc1cc2cc(C(=O)N/N=C/c3ccc(F)cc3)[nH]c2cc1OC | -7.2 | 67.5* | -8.2 | 1.3 | 29.2 | -0.8 | 14.5 | 2.8 | 73.3* | 8.8
O=C(CSc1nc2ccccc2c(=O)n1CCCN1CCOCC1)Nc1ccccc1OC(F)F | -18.9 | 12.2 | -8.7 | 0.6 | -17.1 | 1.1 | x | x | x | x
CN(CC(=O)Nc1ccc(Cl)c(C(F)(F)F)c1)CC(=O)NC1CCCCC1 | -4.7 | 10.7 | -11.3 | 12.1 | 37.5 | 16.0 | -22.4 | 0.4 | x | x
Cc1ccc(C(=O)N[C@H](C(=O)OCc2cc(=O)n3c(n2)sc2ccccc23)C(C)C)cc1 | -40.0 | 20.9 | -3.3 | 2.8 | -16.7 | -0.6 | x | x | x | x
CN(C(=O)COC(=O)/C=C/c1ccc(C(F)(F)F)cc1)C1CCS(=O)(=O)C1 (configuration not stated) | 8.4 | 12.1 | -13.5 | 11.0 | -0.9 | 6.2 | x | x | x | x
N#C/C(=C\c1ccncc1)c1ccccn1 | 1.0 | 31.3 | -10.2 | 0.4 | -2.4 | -0.4 | x | x | x | x
O=C(NC1CCN(C(=O)Nc2ccc(F)cc2)CC1)c1ccccc1F | -3.1 | 9.3 | -5.5 | 1.0 | 5.7 | 0.7 | x | x | x | x
